ChEMBL document CHEMBL4138177, “Design and synthesis of short amphiphilic cationic peptidomimetics based on biphenyl backbone as antibacterial agents” (Eur J Med Chem, 2018)
In brackets after ≈: the same amount, converted by molar mass. Activity calls are given as the source filed them. The calls are words filed in the database; no cut-off is given here.

Legend:
Escherichia coli [1] = experiment: Antimicrobial activity against Escherichia coli K-12 after 18 to 24 hrs by spectrophotometry based broth micro dilution assay; format: functional; conditions: read-out: MIC100
Procedure, shortened: (§1)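 CLSI broth microdilution. Mid-log cells grown in MHB at 37 °C, shaken 120 rpm, washed three times in PBS pH 7.4, diluted in fresh MHB to a final 1–2 × 10⁵ cfu/mL. Two-fold serial dilutions from 250 down to 3.9 µM. Incubated 18–24 h at 37 °C, 120 rpm. A600 read; MIC taken as the lowest concentration giving 100% growth inhibition. Triplicate, three independent experiments.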

Staphylococcus aureus [2] = experiment: Antimicrobial activity against Staphylococcus aureus SA38 after 18 to 24 hrs by spectrophotometry based broth micro dilution assay; format: functional; conditions: read-out: MIC100; procedure, shortened: as §1
Pseudomonas aeruginosa = experiment: Antimicrobial activity against Pseudomonas aeruginosa PAO1 after 18 to 24 hrs by spectrophotometry based broth micro dilution assay; format: functional; conditions: read-out: MIC100; procedure, shortened: as §1
Staphylococcus aureus [3] = experiment: Induction of cytoplasmic membrane disruption in Staphylococcus aureus SA38 at 31.2 uM measured within 3 mins by diSC3-5 dye-based luminescence spectrophotometric analysis; format: functional, organism-based
Lipid bilayer [4] = experiment: Binding affinity to zwitterionic tethered bilayer lipid membranes assessed as increase in membrane capacitance changes at 10 uM by electrochemical impedance spectroscopic analysis
Procedure, shortened: (§2)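 Tethered bilayer membranes formed from a mobile phase of 70% diphytanyl-glycero-phosphatidylcholine and 30% diphytanyl-diglyceride ether (3 mM in ethanol), associated for 2 min, then washed with PBS to give zwitterionic membranes. A variant mobile phase gave negatively charged membranes. Conduction and capacitance measured by AC impedance spectroscopy with Lev-Mar fitting. Triplicate.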

Lipid bilayer [5] = experiment: Binding affinity to negatively charged tethered bilayer lipid membranes assessed as increase in membrane capacitance changes at 0.1 to 100 uM by electrochemical impedance spectroscopic analysis; procedure, shortened: as §2
Escherichia coli [6] = experiment: Antibiofilm activity against Escherichia coli K-12 assessed as inhibition of biofilm formation at 250 uM after 24 hrs by crystal violet staining based assay relative to control; format: functional; conditions: K-12, 24 h
Procedure, shortened: (§3)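 Overnight culture diluted 1:20 in LB and grown overnight at 37 °C, 150 rpm, in 96-well plates. Compounds added at 250 µM from DMSO stock; controls received equal DMSO. Incubated overnight at 37 °C, 150 rpm. Biofilm on polystyrene quantified by crystal violet staining. Triplicate, three independent experiments.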

Lipid bilayer [7] = experiment: Binding affinity to zwitterionic tethered bilayer lipid membranes assessed as increase in membrane conduction response by electrochemical impedance spectroscopic analysis; procedure, shortened: as §2
MRC5 [8] = experiment: Cytotoxicity against human MRC5 cells after 72 hrs by Alamar blue staining-based spectrophotometric analysis; format: cell-based; conditions: for IC50: Homo sapiens, MRC5, 72 h; for Activity: human, mrc5, 72 h
Procedure, shortened: (§4)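 MRC-5 lung fibroblasts grown in MEM with 10% FCS, 37 °C, 5% CO₂. Seeded at 2 × 10⁴ cells/well to confluence, then treated 24 h later for 72 h. Medium replaced with 10% Alamar blue for 6 h and absorbance read. Viability expressed as % of untreated cells and IC50 derived. Triplicate, three independent experiments.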

Lipid bilayer [9] = experiment: Binding affinity to negatively charged tethered bilayer lipid membranes assessed as increase in membrane conduction response at 0.1 to 100 uM by electrochemical impedance spectroscopic analysis; procedure, shortened: as §2
Staphylococcus aureus [10] = experiment: Antibiofilm activity against Staphylococcus aureus SA38 assessed as inhibition of biofilm formation at 250 uM after 24 hrs by crystal violet staining based assay relative to control; format: functional; conditions: SA38, 24 h; procedure, shortened: as §3
Lipid bilayer [11] = experiment: Binding affinity to zwitterionic tethered bilayer lipid membranes assessed as increase in membrane capacitance changes at 0.1 to 100 uM by electrochemical impedance spectroscopic analysis; procedure, shortened: as §2
MRC5 [12] = experiment: Cytotoxicity against human MRC5 cells up to 350 uM after 72 hrs by Alamar blue staining-based spectrophotometric analysis; format: cell-based; conditions: mrc5, 72 h; procedure, shortened: as §4
Lipid bilayer [13] = experiment: Binding affinity to negatively charged tethered bilayer lipid membranes assessed as increase in membrane capacitance changes at 10 uM by electrochemical impedance spectroscopic analysis; procedure, shortened: as §2
Staphylococcus aureus [14] = experiment: Antibiofilm activity against drug-resistant pre-formed Staphylococcus aureus biofilms assessed as inhibition of biomass formation at 4 times MIC; format: functional
Escherichia coli [15] = experiment: Induction of cytoplasmic membrane disruption in Escherichia coli K-12 at 3.9 to 31.2 uM by diSC3-5 dye-based luminescence spectrophotometric analysis; format: functional, organism-based
Staphylococcus aureus [16] = experiment: Induction of cytoplasmic membrane disruption in Staphylococcus aureus SA38 at 7.8 to 62.5 uM measured within 3 mins by diSC3-5 dye-based luminescence spectrophotometric analysis; format: functional, organism-based

| SMILES | MIC (Escherichia coli [1]) [µM] | MIC (Staphylococcus aureus [2]) [µM] | MIC (Pseudomonas aeruginosa) [µM] | Activity (Staphylococcus aureus [3]) | Activity (Lipid bilayer [4]) | Activity (Lipid bilayer [5]) | inhibition at 250 µM (Escherichia coli [6]) [%] | Activity (Lipid bilayer [7]) | IC50 (MRC5 [8]) [µM] | Activity (MRC5 [8]) | Activity (Lipid bilayer [9]) | inhibition at 250 µM (Staphylococcus aureus [10]) [%] | Activity (Lipid bilayer [11]) | Activity (MRC5 [12]) | Activity (Lipid bilayer [13]) | inhibition (INH) (Staphylococcus aureus [14]) [%] | Activity (Escherichia coli [15]) | Activity (Staphylococcus aureus [16]) |
| --- | --- | --- | --- | --- | --- | --- | --- | --- | --- | --- | --- | --- | --- | --- | --- | --- | --- | --- |
| COC(=O)[C@H](CCCCN)NC(=O)c1cccc(-c2cccc(NC(=O)[C@@H](N)Cc3c[nH]c4ccccc34)c2)c1 | > 125 | 31.2 (≈ 16.9 µg/mL) | > 250 | – | – | – | – | – | – | – | – | – | – | – | – | – | – | – |
| NCCCC[C@H](NC(=O)c1cccc(-c2cccc(NC(=O)[C@H](Cc3c[nH]c4ccccc34)NC(=O)[C@@H](N)Cc3ccccc3)c2)c1)C(=O)NCCN | 31.2 (≈ 22.4 µg/mL) | 31.2 (≈ 22.4 µg/mL) | 250 (≈ 179 µg/mL) | Active | Active | Dose-dependent effect | 8 | Dose-dependent effect | > 300 | Dose-dependent effect | inactive | 30 | Dose-dependent effect | Non-Toxic | Active | – | – | – |
| NCCNC(=O)c1cccc(-c2cccc(NC(=O)[C@@H](N)Cc3c[nH]c4ccccc34)c2)c1 | > 125 | 125 (≈ 55.2 µg/mL) | > 250 | – | – | – | – | – | – | – | – | – | – | – | – | – | – | – |
| NCCCC[C@H](NC(=O)c1cccc(-c2cccc(NC(=O)[C@@H](N)Cc3c[nH]c4ccccc34)c2)c1)C(=O)NCCN | > 125 | 31.2 (≈ 17.8 µg/mL) | > 250 | – | – | – | – | – | – | – | – | – | – | – | – | – | – | – |
| COC(=O)[C@H](CCCNC(=N)N)NC(=O)c1cccc(-c2cccc(NC(=O)[C@@H](N)Cc3c[nH]c4ccccc34)c2)c1 | > 125 | 62.5 (≈ 35.6 µg/mL) | > 250 | – | – | – | – | – | > 300 | Dose-dependent effect | – | – | – | Non-Toxic | – | – | – | – |
| N=C(N)NCCNC(=O)[C@H](Cc1c[nH]c2ccccc12)NC(=O)[C@@H](N)Cc1ccccc1 | > 125 | > 250 | – | – | – | – | – | – | – | – | – | – | – | – | – | – | – | – |
| NCCNC(=O)c1cccc(-c2cccc(NC(=O)[C@H](Cc3c[nH]c4ccccc34)NC(=O)[C@@H](N)Cc3ccccc3)c2)c1 | > 125 | 62.5 (≈ 36.8 µg/mL) | 250 (≈ 147 µg/mL) | – | – | – | – | – | – | – | – | – | – | – | – | – | – | – |
| N=C(N)NCCNC(=O)[C@H](CCCCN)NC(=O)c1cccc(-c2cccc(NC(=O)[C@H](Cc3c[nH]c4ccccc34)NC(=O)[C@@H](N)Cc3ccccc3)c2)c1 | 15.6 (≈ 11.8 µg/mL) | 31.2 (≈ 23.7 µg/mL) | – | Active | – | – | – | – | > 300 | Dose-dependent effect | – | – | – | Non-Toxic | – | – | – | – |
| CC[C@H](C)[C@H](NC(=O)[C@H](CCCCN)NC(=O)[C@H](CCC(=O)O)NC(=O)[C@H](CCCCN)NC(=O)[C@H](CO)NC(=O)[C@H](CCCCN)NC(=O)[C@H](CCCNC(=N)N)NC(=O)[C@H](Cc1ccccc1)NC(=O)[C@H](Cc1ccccc1)NC(=O)[C@H](CC(=O)O)NC(=O)CNC(=O)[C@H](CC(C)C)NC(=O)[C@@H](N)CC(C)C)C(=O)NCC(=O)N[C@@H](CCCCN)C(=O)N[C@@H](CCC(=O)O)C(=O)N[C@@H](Cc1ccccc1)C(=O)N[C@@H](CCCCN)C(=O)N[C@@H](CCCNC(=N)N)C(=O)N[C@H](C(=O)N[C@H](C(=O)N[C@@H](CCC(N)=O)C(=O)N[C@@H](CCCNC(=N)N)C(=O)N[C@H](C(=O)N[C@@H](CCCCN)C(=O)N[C@@H](CC(=O)O)C(=O)N[C@@H](Cc1ccccc1)C(=O)N[C@@H](CC(C)C)C(=O)N[C@@H](CCCNC(=N)N)C(=O)N[C@@H](CC(N)=O)C(=O)N[C@@H](CC(C)C)C(=O)N[C@H](C(=O)N1CCC[C@H]1C(=O)N[C@@H](CCCNC(=N)N)C(=O)N[C@H](C(=O)N[C@@H](CCC(=O)O)C(=O)N[C@@H](CO)C(=O)O)[C@@H](C)O)C(C)C)[C@@H](C)CC)C(C)C)[C@@H](C)CC [CATHELICIDIN] | – | – | – | – | – | – | – | – | – | – | – | – | – | – | – | 40 | – | – |
| N=C(N)NCCNC(=O)c1cccc(-c2cccc(N)c2)c1 | > 125 | 62.5 (≈ 18.6 µg/mL) | > 250 | – | inactive | – | – | – | – | – | – | – | – | – | inactive | – | – | – |
| N=C(N)NCCNC(=O)c1cccc(-c2cccc(NC(=O)[C@@H](N)Cc3c[nH]c4ccccc34)c2)c1 | > 125 | 62.5 (≈ 30.2 µg/mL) | > 250 | – | – | – | 39 | – | > 300 | Dose-dependent effect | – | 41 | – | Non-Toxic | – | – | – | – |
| N=C(N)NCCNC(=O)c1cccc(-c2cccc(NC(=O)[C@H](Cc3c[nH]c4ccccc34)NC(=O)[C@@H](N)Cc3ccccc3)c2)c1 | 31.2 (≈ 19.7 µg/mL) | 15.6 (≈ 9.84 µg/mL) | 250 (≈ 158 µg/mL) | – | Active | Dose-dependent effect | – | Dose-dependent effect | > 300 | Dose-dependent effect | inactive | – | Dose-dependent effect | Non-Toxic | Active | – | – | – |
| COC(=O)[C@H](CCCNC(=N)N)NC(=O)c1cccc(-c2cccc(NC(=O)[C@H](Cc3c[nH]c4ccccc34)NC(=O)[C@@H](N)Cc3ccccc3)c2)c1 | 125 (≈ 89.6 µg/mL) | 31.2 (≈ 22.4 µg/mL) | 250 (≈ 179 µg/mL) | – | Active | Dose-dependent effect | – | Dose-dependent effect | > 300 | Dose-dependent effect | inactive | – | inactive | Non-Toxic | Active | – | – | – |
| COC(=O)[C@H](CCCCN)NC(=O)c1cccc(-c2cccc(NC(=O)[C@H](Cc3c[nH]c4ccccc34)NC(=O)[C@@H](N)Cc3ccccc3)c2)c1 | 125 (≈ 86.1 µg/mL) | 31.2 (≈ 21.5 µg/mL) | 250 (≈ 172 µg/mL) | – | Active | Dose-dependent effect | – | Dose-dependent effect | > 300 | Dose-dependent effect | inactive | – | Dose-dependent effect | Non-Toxic | Active | – | – | – |
| N=C(N)NCCC[C@H](NC(=O)c1cccc(-c2cccc(NC(=O)[C@H](Cc3c[nH]c4ccccc34)NC(=O)[C@@H](N)Cc3ccccc3)c2)c1)C(=O)NCCNC(=N)N | 7.8 (≈ 6.14 µg/mL) | 15.6 (≈ 12.3 µg/mL) | – | – | – | – | – | – | > 300 | Dose-dependent effect | – | – | – | Non-Toxic | – | – | Active | Active |
